Screening results (PubChem BioAssay)
TAAR1 antag: human TAAR1 antagonists, primary screen, Fluo-8 calcium fluorescence, CHO RD-HGA16 cells; antagonist; actives 1.5% (n = 360,000); inhibition, % at 3 µM;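 active = inhibition above a per-plate cutoff, the mean inhibition of test compounds on that plate plus 3 SD, cut at about 49% in these data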;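 also: 0% = DMSO plus EC80 beta-PEA response and 100% = DMSO alone without agonist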
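Test system: CHO RD-HGA16 cells bearing hTAAR1 | Reagent: β-PEA, EC80 | Compound dosing: 3 µM, single point | Schedule: Dye loading 75 min at 37 °C, then 30 min room temperature | Signal: Calcium fluorescence with Fluo-8 | Evaluation: Percent inhibition of PEA-evoked calcium signal, max/basal emission ratio | Control set: DMSO-only wells and EC80 β-PEA-stimulated wells | Repeats: Singlicate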
TAAR1 ag: human TAAR1 agonists, primary screen, Fluo-8 calcium fluorescence, CHO RD-HGA16 cells; Trace amine-associated receptor 1 (Homo sapiens), Q96RJ0; vehicle wells 0%, saturating PEA agonist 100%; activation, % at 3 µM; actives 0.99% (n = 360,000); AID 624467, 2012;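 active = activation above the mean activation of all test compounds in the run plus 3 SD, cut at about 38% in these data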
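Test system: RD-HGA16 (CHO) cells co-expressing Gα16 and hTAAR1; dosing: one-point dosing at 3 µM (nominal); timing: 17-24 h seeding, 75 min 37 °C dye, 30 min RT; signal: kinetic Fluo-8 calcium fluorescence; read-out basis: % activation relative to PEA EC100 response; controls: DMSO and PEA EC100; replicates: n 1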
VLA-4 inh: inhibition in human VLA-4 binding assay, primary screen, VLA-4 allosteric modulator project, MLPCN library, flow cytometry, VLA-4 expressing cells; inhibition, % (about 7 µM as worked out from the volumes in the protocol); actives 0.2% (n = 330,000); ligand binding flow cytometry; Integrin alpha-4 (Homo sapiens), P13612; in the data active = inhibition above about 50%
Target sequence (P13612 whole entry, looked up): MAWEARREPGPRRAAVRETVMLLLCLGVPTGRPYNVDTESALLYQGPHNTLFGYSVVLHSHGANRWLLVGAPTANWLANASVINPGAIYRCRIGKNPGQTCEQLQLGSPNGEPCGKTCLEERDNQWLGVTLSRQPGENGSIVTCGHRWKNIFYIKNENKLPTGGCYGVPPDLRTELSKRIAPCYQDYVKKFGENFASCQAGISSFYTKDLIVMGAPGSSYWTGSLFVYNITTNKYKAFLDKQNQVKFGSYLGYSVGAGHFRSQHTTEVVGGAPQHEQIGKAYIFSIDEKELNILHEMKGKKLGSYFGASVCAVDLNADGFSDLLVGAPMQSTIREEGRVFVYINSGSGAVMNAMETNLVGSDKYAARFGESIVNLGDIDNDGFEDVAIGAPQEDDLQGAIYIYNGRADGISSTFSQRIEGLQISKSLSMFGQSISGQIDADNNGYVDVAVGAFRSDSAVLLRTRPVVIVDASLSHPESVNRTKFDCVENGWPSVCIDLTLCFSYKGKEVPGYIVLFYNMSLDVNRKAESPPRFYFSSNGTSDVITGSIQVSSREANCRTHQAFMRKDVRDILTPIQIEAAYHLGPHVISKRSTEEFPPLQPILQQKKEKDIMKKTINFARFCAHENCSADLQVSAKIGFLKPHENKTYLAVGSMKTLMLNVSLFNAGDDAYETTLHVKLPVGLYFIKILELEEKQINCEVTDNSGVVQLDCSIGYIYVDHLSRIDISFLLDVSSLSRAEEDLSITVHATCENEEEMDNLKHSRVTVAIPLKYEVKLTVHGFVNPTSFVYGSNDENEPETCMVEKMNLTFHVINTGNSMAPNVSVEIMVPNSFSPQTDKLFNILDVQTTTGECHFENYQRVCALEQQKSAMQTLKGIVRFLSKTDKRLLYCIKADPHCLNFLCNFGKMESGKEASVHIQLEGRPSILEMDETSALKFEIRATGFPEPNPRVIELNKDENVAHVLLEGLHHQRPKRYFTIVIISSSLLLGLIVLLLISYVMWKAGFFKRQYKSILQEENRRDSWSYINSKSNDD
Rce1 inh: yeast Rce1p protease inhibitors, primary screen, biochemical, fluorescence, cell-free homogeneous; CAAX prenyl protease 2 (Saccharomyces cerevisiae (strain ATCC 204508 / S288c)), Q03530; yeast membranes, quenched prenylated peptide cleavage fluorescence; calls only; actives 0.27% (n = 290,000); AID 2563, 2010;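 active = fall in fluorescence gain of 50% or more versus controls, with final raw signal at or below 3038400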;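 also: plate controls were neutral control wells for no effect and wells lacking membranes for full effect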
Platelet DG rel: inhibitors of platelet dense granule secretion, primary screen, cell-based, MLPCN, human platelets; human platelet-rich plasma, SFLLRN dense granule ATP release, luminescence; inhibition, %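 (compounds screened at 7.5 µM in platelet-rich plasma)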; actives 0.22% (n = 300,000);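 active = mean replicate score, as percent of positive control, at or above 50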
TAAR1 ag confirm: human TAAR1 agonists, retest of hits, confirmation, Fluo-8 calcium fluorescence, CHO RD-HGA16 cells | activation, % at 3 µM | scaled: DMSO 0%, maximal phenethylamine 100% | shares compounds with TAAR1 ag | actives 82% (n = 2,400);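 active = activation above a cutoff set at the run's mean compound activation plus 3 SD, cut at about 39% in these data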
Ga16 nonsel ag: nonselective calcium mobilization agonists, CHO-Ga16 cells, counter-screen for hTAAR1 agonist project, cell-based, fluorescence, CHO-Ga16 parental line; shares compounds with TAAR1 ag; Fluo-8 calcium fluorescence; normalized to maximal ATP response, DMSO zero; activation, % at 3 µM; actives 50% (n = 2,400); AID 651787, 2012;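 active = activation above the run cutoff, the mean activation over all tested wells plus 3 SD, cut at about 12% in these data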;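 also: 0% = DMSO wells and 100% = maximal ATP response on the peak over basal ratio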
TAAR1 desens: TAAR1 desensitization by agonist hits, confirmation, counter-screen for TAAR1 agonist project, cell-based, fluorescence, tachyphylaxis. shares compounds with TAAR1 ag. CHO RD-HGA16 hTAAR1, Fluo-8 calcium, beta-PEA response inhibition. inhibition, % at 3 µM. actives 46% (n = 2,400). AID 651951, 2012;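 active = inhibition above the run cutoff, the mean inhibition of all test compounds plus 3 SD, cut at about 49% in these data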;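 also: beta-PEA stimulus applied at its EC80; loss of beta-PEA calcium signal after compound pretreatment read as receptor desensitization; 0% = DMSO with beta-PEA at EC80 and 100% = DMSO alone without agonist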
Ga16 antag count: inhibition of ATP-evoked calcium response in CHO-Ga16 cells, counter-screen for TAAR1 agonist project, cell-based, fluorescence. inhibition, % at 3 µM. CHO-Ga16 ATP-induced calcium, Fluo-8 fluorescence. shares compounds with TAAR1 ag. actives 39% (n = 2,400);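 active = inhibition above the plate's mean compound inhibition plus 3 SD, computed per plate, cut at about 22% in these data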;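 also: 0% = EC80 ATP with DMSO and 100% = DMSO wells without ATP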
Numbers without * were called inactive. The list is not random: actives were taken first. Their share in the collection is about 2.6%.

Screening Cc1cc2oc(=O)cc(-c3cc4ccccc4o3)c2cc1O returned TAAR1 antag 38, TAAR1 ag 3, VLA-4 inh -7, Rce1 inh inactive and Platelet DG rel 2.
CN(c1ccc(C(=O)N2CCCCCC2)cc1)S(=O)(=O)c1ccc(Cl)cc1 was read as TAAR1 antag 6, TAAR1 ag 7, VLA-4 inh 27, Rce1 inh inactive and Platelet DG rel 0.
Screening N#CC1(C#N)OC12CCS(=O)(=O)c1ccccc12 (stereo not drawn) returned TAAR1 antag -2 and TAAR1 ag 6.
`CCC(C(=O)Nc1c(C)cc(C)cc1C)N1CCCCCC1` (stereo not drawn) gave TAAR1 antag 2, TAAR1 ag 3, VLA-4 inh 1, Rce1 inh inactive and Platelet DG rel 0.
`NC(Cc1ccccc1)c1csc(Nc2nccc(C(F)(F)F)n2)n1` (stereo not drawn) gave TAAR1 antag 20, TAAR1 ag 67*, TAAR1 ag confirm 86*, Ga16 nonsel ag 55*, TAAR1 desens 43 and Ga16 antag count 48*.
`N#Cc1cc(-c2ccccc2)oc1NC(=O)c1ccco1` gave TAAR1 antag 15, TAAR1 ag 0, VLA-4 inh 2, Rce1 inh inactive and Platelet DG rel 1.
`COc1ccc(Cl)cc1NC(=O)CN(C)C1CCS(=O)(=O)C1` (stereo not drawn) gave TAAR1 antag -2, TAAR1 ag 8 and VLA-4 inh 2.
Screening CCC1(c2ccc(F)cc2)NC(=O)N(CC(=O)N2c3ccccc3CC2C)C1=O (stereo not drawn) returned TAAR1 antag 28, TAAR1 ag 76*, VLA-4 inh -1, TAAR1 ag confirm 84*, Ga16 nonsel ag 47*, TAAR1 desens 43 and Ga16 antag count 30*.
For CCC1(c2ccc(F)cc2)NC(=O)N(CC(=O)c2cc(C)n(C3CC3)c2C)C1=O (stereo not drawn) the results were TAAR1 antag 58*, TAAR1 ag 103*, VLA-4 inh -7, Rce1 inh inactive, Platelet DG rel -4, TAAR1 ag confirm 98*, Ga16 nonsel ag 51*, TAAR1 desens 52* and Ga16 antag count 32*.
`CC(=O)N(Cc1ccc(F)cc1)C1=C(NCCc2ccccc2)C(=O)c2ccccc2C1=O` gave TAAR1 antag -2, TAAR1 ag 50*, VLA-4 inh 9, Rce1 inh inactive, Platelet DG rel 2, TAAR1 ag confirm 29, Ga16 nonsel ag 0, TAAR1 desens 21 and Ga16 antag count 14.
`O=C(NCCc1cccc(F)c1)[C@@H]1CSC2c3ccccc3C(=O)N21` (stereo partly drawn) gave TAAR1 antag 14, TAAR1 ag 54*, VLA-4 inh 7, Rce1 inh inactive, Platelet DG rel 6, TAAR1 ag confirm 77*, Ga16 nonsel ag 3, TAAR1 desens 43 and Ga16 antag count 15.
Screening Cc1ccc(C)c(C(Nc2ccccc2)c2ccc3ccc(C)nc3c2O)c1 (stereo not drawn) returned TAAR1 antag 10 and TAAR1 ag 2.
Screening Clc1cccc2c3c([nH]c12)CCNC3 returned TAAR1 antag 41, TAAR1 ag 60*, VLA-4 inh 2, Rce1 inh inactive, Platelet DG rel 7, TAAR1 ag confirm 87*, Ga16 nonsel ag 4, TAAR1 desens 66* and Ga16 antag count 1.
For Cc1cc(C(C)(C)C)cc(C)c1CC1=NCCN1 the results were TAAR1 antag -23, TAAR1 ag 32, VLA-4 inh -9, Rce1 inh inactive and Platelet DG rel 1.
For Cc1ccccc1OCC(=O)Nc1nnc(C2CCCC2)s1 the results were TAAR1 antag -10, TAAR1 ag 1, VLA-4 inh -7, Rce1 inh inactive and Platelet DG rel 9.
Screening O=C1c2ccccc2S(=O)(=O)c2cc(C(=O)N(c3ccccn3)c3ccccn3)ccc21 returned TAAR1 antag 65*, TAAR1 ag 145*, VLA-4 inh 13, Rce1 inh inactive, Platelet DG rel -3, TAAR1 ag confirm 138*, Ga16 nonsel ag 94*, TAAR1 desens 59* and Ga16 antag count 16.
`COc1ccc(NC(=O)C2(C)CCN2Cc2ccc3ccccc3c2)cc1OC` (stereo not drawn) gave TAAR1 antag 2 and TAAR1 ag 3.
`CC(CNC(=O)[C@@H](Cc1ccccc1)NC(=O)[C@H]1O[C@@H](n2cnc3c(=O)[nH]c(N)nc32)[C@H](O)[C@@H]1O)c1ccccc1` (stereo partly drawn) gave Ga16 nonsel ag 1 and Ga16 antag count 2.
For CCOC(=O)c1cnn(-c2ncnc3sc4c(c23)CCC4)c1N the results were TAAR1 antag -2, TAAR1 ag 5, VLA-4 inh 23, Rce1 inh inactive and Platelet DG rel 1.
Screening CC1CC1C(=O)OCC(=O)N(C)c1c(N)n(Cc2ccccc2)c(=O)[nH]c1=O (stereo not drawn) returned TAAR1 antag -20, TAAR1 ag 51*, VLA-4 inh 27, Rce1 inh inactive, Platelet DG rel -3, TAAR1 ag confirm 4, Ga16 nonsel ag 14*, TAAR1 desens 3 and Ga16 antag count 9.
For O=C(CN(C(=O)CCC(=O)Nc1nccs1)c1ccc2c(c1)OCO2)NCc1ccccc1 the results were TAAR1 antag -4, TAAR1 ag -2, VLA-4 inh 8, Rce1 inh inactive and Platelet DG rel -3.
For COC(=O)[C@]12CCCCC=C1N(Cc1cccc3ccccc13)C(=O)[C@H](CC(=O)NCCc1ccccc1OC)C2 the results were TAAR1 antag -6, TAAR1 ag 45*, TAAR1 ag confirm 44*, Ga16 nonsel ag -1, TAAR1 desens 15 and Ga16 antag count 20.
FC(F)(F)c1nc2nc(Cl)c(Cl)nc2n1CCCN1CCOCC1 was read as TAAR1 antag 17 and TAAR1 ag 1.
